The values that follow come from ChEMBL document CHEMBL2346554, “Extreme multidrug resistant HIV-1 protease with 20 mutations is resistant to novel protease inhibitors with P1'-pyrrolidinone or P2-tris-tetrahydrofuran” (J Med Chem, 2013).

The target in test [1] is Protease (Human immunodeficiency virus 1) (UniProt Q9YQ12). The experiment in a line: Inhibition of HIV1 protease dimerization transfected in COS7 cells relative to darunavir. The test is classed as cell-based. The note with it: COS-7.
For test [2], the system named is Human immunodeficiency virus type 1 protease (Human immunodeficiency virus 1), Q72874 [Q7K,L10F,I13V,I15V,D30V,V32I,L33F,E35D,M36I,S37N,I47V,I54L,Q58E,I62V,L63P,A71V,I84V,N88D,L89T,L90M]. The experiment in a line: Binding affinity to HIV1 protease Q7K, L10F, I13V, I15V, D30V, V32I, L33F, E35D, M36I, S37N, I47V, I54L, Q58E, I62V, L63P, A71V, I84V, N88D, L89T, L90M mutant expressed in Escherichia coli BL21 (DE3) assessed as association constant by isothermal titration calorimetric analysis. In short, it runs like this: (§1)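 PR20 (1.8−2.15 mg/mL in 12 mM HCl) was folded by adding 5 mM sodium acetate pH 6, then 100 mM sodium acetate pH 5, and centrifuged. It was titrated in the ITC cell with inhibitor at ~10-fold the PR20 concentration, in matching buffer. Inhibitor concentration was estimated from the fitted N at known PR20, assuming 1:1 binding. KL = 1/KA.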

The test system is the same in test [3]. The experiment in a line: Ratio of amprenavir dissociation constant K to compound dissociation constant K for HIV1 protease Q7K, L10F, I13V, I15V, D30V, V32I, L33F, E35D, M36I, S37N, I47V, I54L, Q58E, I62V, L63P, A71V, I84V, N88D, L89T, L90M mutant.
The test system is the same in test [4]. The experiment in a line: Binding affinity to HIV1 protease Q7K, L10F, I13V, I15V, D30V, V32I, L33F, E35D, M36I, S37N, I47V, I54L, Q58E, I62V, L63P, A71V, I84V, N88D, L89T, L90M mutant expressed in Escherichia coli BL21 (DE3) assessed as dissociation constant by isothermal titration calorimetric analysis. In short, it runs like this: as §1
(In general: Isothermal titration calorimetry measures the heat released or taken up as one component is titrated into another.)

For test [5] the test system is unchanged. The experiment in a line: Inhibition of transferrin receptor-fused HIV1 protease Q7K, L10F, I13V, I15V, D30V, V32I, L33F, E35D, M36I, S37N, I47V, I54L, Q58E, I62V, L63P, A71V, I84V, N88D, L89T, L90M mutant autoprocessing expressed in Escherichia coli up to 100 uM by SDS-PAGE analysis. The procedure, abridged: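 TFR-fused PR20 precursor was expressed in E. coli cultures grown with increasing inhibitor in the medium, up to 100 μM. The protein was partially purified, and autoprocessing was assessed by SDS-PAGE against wild-type TFR-PR with inhibitor.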

Test [6] has the same test system. The experiment in a line: Inhibition of transferrin receptor-fused HIV1 protease Q7K, L10F, I13V, I15V, D30V, V32I, L33F, E35D, M36I, S37N, I47V, I54L, Q58E, I62V, L63P, A71V, I84V, N88D, L89T, L90M mutant autoprocessing expressed in Escherichia coli at 100 to 150 uM by SDS-PAGE analysis.
Test [7] concerns the target Protease (Human immunodeficiency virus 1) (UniProt Q9YQ12). The following applies: 0.5 to 8 uM.

Activity calls are given as the source filed them. The calls are words filed in the database; no cut-off is given here.

`COc1ccc(S(=O)(=O)N(CC(C)C)C[C@@H](O)[C@H](Cc2ccccc2)NC(=O)O[C@H]2CO[C@H]3O[C@@H]4OCC[C@@H]4[C@H]32)cc1` yielded a fold change (FC) in test [1] of 10. For the same compound, the K came to 25.3 ×10⁶ /M in test [2] and 39.5 nM in test [4]. The Ratio in test [3] turned out to be 4.5. Also, the inhibition result in test [5] was “inactive”.

With `COc1ccc(S(=O)(=O)N(C[C@H]2CCC(=O)N2)C[C@@H](O)[C@H](Cc2ccccc2)NC(=O)O[C@@H]2C[C@@H]3CCO[C@@H]3C2)cc1`, the K in test [2] was 1.04 ×10⁶ /M; in test [4], 960 nM. The inhibition entry in test [5] is “inactive”.

Regarding `CC(C)CN(C[C@@H](O)[C@H](Cc1ccccc1)NC(=O)O[C@H]1CCOC1)S(=O)(=O)c1ccc(N)cc1`, the K is 5.61 ×10⁶ /M in test [2] and 178 nM in test [4]. Besides, the inhibition result in test [6] is “inactive”.

With `CC(C)CN(C[C@@H](O)[C@H](Cc1ccccc1)NC(=O)O[C@H]1CO[C@H]2OCC[C@H]21)S(=O)(=O)c1ccc(N)cc1`, the inhibition result in test [7] was “Active”. Further, the K in test [2] was found to be 24.5 ×10⁶ /M; in test [4], 41 nM. In test [6], the inhibition result is “inactive”.
